ChEMBL document CHEMBL3797089, “Morusin Induces TRAIL Sensitization by Regulating EGFR and DR5 in Human Glioblastoma Cells” (J Nat Prod, 2016)
Activity calls are given as the source filed them. The calls are words filed in the database; no cut-off is given here.

Experiments:
[1] = Reduction of EGFR expression in human U251MG cells at 25 uM after 24 hrs by Western blot analysis; type: functional, cell-based; conditions: U-251
Summary of the method: (§1)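 LN18, U87MG, T98G, U251MG and U373MG glioblastoma cells were exposed to morusin for 24 h. Cells were maintained in DMEM, MEM or RPMI with 10% FBS at 37 °C and 5% CO2. Whole-cell lysates were Western blotted for receptor proteins, with β-actin as internal control.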

[2] = Reduction of EGFR expression in human LN18 cells at 25 uM after 24 hrs by Western blot analysis; type: functional, cell-based; conditions: LN-18; summary of the method: as §1
U-87 MG [3] = experiment: Induction of apoptosis in human U87MG cells assessed as increase in cleaved PARP levels at 2.5 uM after 24 hrs by Western blot analysis in presence of TRAIL; type: functional, cell-based; conditions: U-87MG ATCC
Summary of the method: (§2)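 U87MG and T98G given TRAIL 25 ng/mL plus morusin 2.5 μM together for 24 h; single-agent arms used TRAIL 50 ng/mL or morusin 5 μM. Lysates immunoblotted for cleaved caspase 3, 8, 9 and cleaved PARP, with β-actin as internal control.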

LN-18 [4] = experiment: Effect on DR4 expression in human LN18 cells upto 25 uM after 24 hrs by Western blot analysis; type: functional, cell-based
Summary of the method: (§3)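 Cells exposed to a range of morusin concentrations for 24 h. Cell extracts immunoblotted for DR4, DR5, DcR1 and DcR2, with β-actin as internal control and HRP-conjugated secondary antibodies (1:5000).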

U-251 [5] = experiment: Effect on DcR2 expression in human U251MG cells upto 25 uM after 24 hrs by Western blot analysis; type: functional, cell-based; summary of the method: as §3
T98G [6] = experiment: Induction of apoptosis in human T98G cells assessed as increase in cleaved caspase 3 levels at 2.5 uM after 24 hrs by Western blot analysis in presence of TRAIL; type: functional, cell-based; summary of the method: as §2
[7] = Reduction of survivin expression in human U87MG cells after 24 hrs by Western blot analysis; type: functional, cell-based; conditions: U-87MG ATCC
Summary of the method: (§4)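 U87MG (MEM) and U373MG (RPMI) cells were given graded morusin concentrations for 24 h. Whole-cell extracts were immunoblotted for anti-apoptotic proteins, with β-actin as loading control.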

[8] = Cytotoxicity against human U87MG cells assessed as reduction in cell viability measured up to 20 uM after 24 hrs by MTT assay in presence of TRAIL; type: functional, U-87MG ATCC
Summary of the method: (§5)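 MTT viability. 3–5 × 10^3 cells/well, treated the next day with TRAIL 100 ng/mL plus increasing morusin concentrations for 24 h. 1 mg/mL MTT for 2 h at 37 °C, lysis overnight, OD 570 nm. Living-cell fractions were used for combination index analysis. Mean ± SD, at least three independent experiments.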

[9] = Cytotoxicity against human U373MG cells assessed as reduction in cell viability measured up to 20 uM after 24 hrs by MTT assay in presence of TRAIL; type: functional, U-373MG ATCC; summary of the method: as §5
[10] = Reduction of XIAP mRNA expression in human U87MG cells after 24 hrs by RT-qPCR analysis; type: functional, cell-based; conditions: U-87MG ATCC
Summary of the method: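 U87MG cells were treated with graded morusin for 24 h. Total RNA was extracted with TRI Reagent, and 1 μg was reverse transcribed. XIAP and survivin mRNA were quantified by RT-qPCR, normalized to GAPDH. Results are mean ± SD from at least three independent experiments; unpaired t-test.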

[11] = Cytotoxicity against human U251MG cells assessed as reduction in cell viability measured up to 20 uM after 24 hrs by MTT assay in presence of TRAIL; type: functional, U-251; summary of the method: as §5
[12] = Reduction of survivin expression in human U373MG cells at 25 uM by Western blot analysis; type: functional, cell-based; conditions: U-373MG ATCC, TDE = time-dependent effect
Summary of the method: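 Time course: U87MG and U373MG cells were exposed to 25 μM morusin for the indicated times. Whole-cell extracts were Western blotted, with β-actin as internal control.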

U-251 [13] = experiment: Effect on DcR1 expression in human U251MG cells upto 25 uM after 24 hrs by Western blot analysis; type: functional, cell-based; summary of the method: as §3
[14] = Reduction of XIAP expression in human U373MG cells after 24 hrs by Western blot analysis; type: functional, cell-based; conditions: U-373MG ATCC; summary of the method: as §4
[15] = Reduction of PDGFR expression in human U87MG cells at 25 uM after 24 hrs by Western blot analysis; type: functional, cell-based; conditions: U-87MG ATCC; summary of the method: as §1
U-87 MG [16] = experiment: Induction of DR5 expression in human U87MG cells at 25 uM after 24 hrs by FITC-conjugated flow cytometric analysis; type: functional, cell-based; conditions: U-87MG ATCC
Summary of the method: (§6)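 Cells given 25 μM morusin for 24 h, then stained on ice for 30 min with 0.5 μg/mL FITC-conjugated anti-DR4, anti-DR5 or isotype IgG in FACS buffer. Surface expression read by flow cytometry.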

[17] = Cytotoxicity against human U373MG cells assessed as reduction in cell viability after 24 hrs by MTT assay; type: functional, cell-based, U-373MG ATCC; conditions: U373 MG
Summary of the method: (§7)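 Seeded 3–5 × 10^3 cells/well, treated the next day with a range of morusin (DMSO stock) for 24 h, 37 °C, 5% CO2. Then fresh medium with 1 mg/mL MTT for 2 h at 37 °C, lysis buffer overnight at 37 °C, OD 570 nm. Mean ± SD from at least three independent experiments in triplicate.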

U-251 [18] = experiment: Effect on DR4 expression in human U251MG cells upto 25 uM after 24 hrs by Western blot analysis; type: functional, cell-based; summary of the method: as §3
[19] = Stability in human U87MG cells assessed as compound remaining at 10 uM after 24 hrs; type: ADME, cell-based, U-87MG ATCC; conditions: read-out: Stability
U-251 [20] = experiment: Induction of DR5 expression in human U251MG cells at 25 uM after 24 hrs by FITC-conjugated flow cytometric analysis; type: functional, cell-based; summary of the method: as §6
T98G [21] = experiment: Reduction of EGFR expression in human T98G cells at 25 uM after 24 hrs by Western blot analysis; type: functional, cell-based; summary of the method: as §1
T98G [22] = experiment: Induction of apoptosis in human T98G cells assessed as increase in cleaved caspase 8 levels at 2.5 uM after 24 hrs by Western blot analysis in presence of TRAIL; type: functional, cell-based; summary of the method: as §2
U-87 MG [23] = experiment: Induction of DR5 expression in human U87MG cells after 24 hrs by Western blot analysis; type: functional, cell-based; conditions: U-87MG ATCC; summary of the method: as §3
[24] = Cytotoxicity against human LN18 cells assessed as reduction in cell viability after 24 hrs by MTT assay; type: functional, cell-based; conditions: LN-18, 24 h; summary of the method: as §7
U373 MG [25] = experiment: Induction of DR5 expression in human U373MG cells at 25 uM by Western blot analysis; type: functional, cell-based; conditions: U-373MG ATCC, TDE = time-dependent effect
Summary of the method: (§8)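 Time course: U87MG and U373MG cells held at 25 μM morusin for the times indicated. Extracts immunoblotted (cIAP1 or DR5), with β-actin as loading control.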

U-87 MG [26] = experiment: Effect on cIAP1 expression in human U87MG cells at 25uM after 3 to 18 hrs by Western blot analysis; type: functional, cell-based; conditions: U-87MG ATCC; summary of the method: as §8
U373 MG [27] = experiment: Induction of DR5 expression in human U373MG cells at 25 uM after 24 hrs by FITC-conjugated flow cytometric analysis; type: functional, cell-based; conditions: U-373MG ATCC; summary of the method: as §6
LN-18 [28] = experiment: Effect on DcR1 expression in human LN18 cells upto 25 uM after 24 hrs by Western blot analysis; type: functional, cell-based; summary of the method: as §3
T98G [29] = experiment: Cytotoxicity against human T98G cells assessed as reduction in cell viability measured up to 20 uM after 24 hrs by MTT assay in presence of TRAIL; type: functional; summary of the method: as §5
T98G [30] = experiment: Cytotoxicity against human T98G cells assessed as reduction in cell viability after 24 hrs by MTT assay; type: functional, cell-based; summary of the method: as §7
U373 MG [31] = experiment: Effect on DcR2 expression in human U373MG cells upto 25 uM after 24 hrs by Western blot analysis; type: functional, cell-based; conditions: U-373MG ATCC; summary of the method: as §3

SMILES: CC(C)=CCc1c(-c2ccc(O)cc2O)oc2c3c(cc(O)c2c1=O)OC(C)(C)C=C3 [MORUSIN]
- Activity [1]: Active
- Activity [2]: Active
- Activity (U-87 MG [3]): Active
- Activity (LN-18 [4]): inactive
- Activity (U-251 [5]): inactive
- Activity (T98G [6]): Active
- inhibition [7]: Dose-dependent effect
- CI [8]: <0.8
- CI [9]: <0.8
- Activity [10]: Dose-dependent effect
- CI [11]: <0.8
- inhibition [12]: tde
- Activity (U-251 [13]): inactive
- inhibition [14]: Dose-dependent effect
- Activity [15]: Active
- Activity (U-87 MG [16]): Active
- IC50 [17]: 24 µM
- Activity (U-251 [18]): inactive
- remaining at 24 h, 10 µM [19]: > 94%
- Activity (U-251 [20]): Active
- Activity (T98G [21]): Active
- Activity (T98G [22]): Active
- Activity (U-87 MG [23]): Dose-dependent effect
- IC50 [24]: 24 µM
- Activity (U373 MG [25]): tde
- Activity (U-87 MG [26]): inactive
- Activity (U373 MG [27]): Active
- Activity (LN-18 [28]): inactive
- CI (T98G [29]): <0.8
- IC50 (T98G [30]): 24 µM
- Activity (U373 MG [31]): inactive
